# Results: publication PMC6062249 (Toxicology Research, 2016)
# Like-named read-outs stand apart in the source and are kept apart here.
# Columns and labels:
# human recombinant CYP1A1 = target: T1, human recombinant CYP1A1 (Homo sapiens, UniProt P04798); test: EROD activity of microsomes containing human recombinant CYP1A1; assay type: biochemical
# T1 sequence (P04798 1-512): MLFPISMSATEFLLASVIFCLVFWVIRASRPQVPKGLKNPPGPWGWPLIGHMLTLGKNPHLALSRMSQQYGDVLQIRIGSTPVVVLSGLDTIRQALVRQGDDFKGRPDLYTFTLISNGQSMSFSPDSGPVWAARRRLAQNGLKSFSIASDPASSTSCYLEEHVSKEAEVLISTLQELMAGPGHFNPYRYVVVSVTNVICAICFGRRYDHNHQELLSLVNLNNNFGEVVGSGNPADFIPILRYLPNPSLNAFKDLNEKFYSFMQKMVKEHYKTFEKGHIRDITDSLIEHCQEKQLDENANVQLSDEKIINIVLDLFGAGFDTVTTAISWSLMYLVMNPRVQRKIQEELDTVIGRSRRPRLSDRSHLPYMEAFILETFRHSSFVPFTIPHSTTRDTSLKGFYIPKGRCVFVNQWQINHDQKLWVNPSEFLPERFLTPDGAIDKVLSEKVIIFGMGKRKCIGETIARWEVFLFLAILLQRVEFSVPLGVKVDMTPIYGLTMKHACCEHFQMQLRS
# Summary of the method: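 Microsomes containing recombinant human CYP1A1 (2.5 nM) with NADPH-P450 reductase were pre-incubated 5 min with test compound (0.00064–20 μM) or DMSO (final <0.5%). 7-Ethoxyresorufin (0.5 μM) and NADPH (0.4 mM) were then added. Resorufin formation was followed kinetically at 535/590 nm, every 2 s, in triplicate. DMSO control was set as 100% and the no-NADPH reaction as 0%; IC50 was fitted by nonlinear regression.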
# [1] = tested on: CYP1A1 mRNA in HaCaT cells; test: CYP1A1 gene expression by qRT-PCR in HaCaT cells, single exposure; assay type: cell-based, human; conditions: 6 h; for reduction of CYP1A1 mRNA levels compared to DMSO control: dose-dependent, 0.1-10 μM
# Summary of the method: (§1)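 Confluent HaCaT cells (seeded 1 × 10^4/well, grown 3 d) were exposed in fresh DMEM to 0.1, 1.0 or 10 μM test compound or DMSO for 6 h. One-step SYBR Green RT-PCR used cell lysate directly with 200 nM primers. Cycling was 48 °C 30 min, 95 °C 10 min, then 40 × (95 °C 15 s, 60 °C 1 min), with melt curve. Expression is 2^–ΔΔCt normalized to B2M; three experiments in duplicate. Calls required p < 0.05 (two-way ANOVA, Bonferroni) and >2-fold versus DMSO; strong inducer was ≥20-fold.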
# [2] = tested on: CYP1B1 mRNA in HaCaT cells; test: CYP1B1 gene expression by qRT-PCR in HaCaT cells, single exposure; assay type: cell-based, human; conditions: 6 h; for reduction of CYP1B1 mRNA levels compared to DMSO control: dose-dependent, 0.1-10 μM
# Summary of the method: as §1
# [3] = tested on: TCDD induced CYP1-dependent EROD activity in HaCaT cells; test: TCDD-induced cellular EROD activity in HaCaT cells, co-exposure with oxy-PAH; assay type: cell-based, human; conditions: TCDD 5 nM + 0.1-10 μM oxy-PAH, 6, 12, 24 h
# Summary of the method: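 Confluent HaCaT cells were co-exposed to TCDD (5 nM) alone or with 0.1, 1.0 or 10 μM test compound for 6, 12 and 24 h. After a PBS rinse, cells were incubated 20 min at 37 °C with 2 μM 7-ethoxyresorufin in 50 mM sodium phosphate, pH 8.0, and stopped with cold fluorescamine. Resorufin (535/590 nm) was read in triplicate and normalized to fluorescamine protein signal. Activity is % of TCDD alone.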
# CYP1 = conditions: read-out: reported IC50 values, CYP1 inhibition; cited from earlier work
# [4] = tested on: CYP1-dependent EROD activity in HaCaT cells; test: Cellular CYP1-dependent EROD activity in HaCaT cells, single exposure; assay type: cell-based, human; conditions: HaCaT cells, 0.1, 1.0 or 10 μM, 3-48 h
# Summary of the method: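 Confluent HaCaT cells were exposed to 0.1, 1.0 or 10 μM test compound, B[a]P or DMSO for 3, 6, 24 and 48 h. Medium was removed and cells rinsed with PBS, then incubated 20 min at 37 °C with 2 μM 7-ethoxyresorufin in 50 mM sodium phosphate, pH 8.0. The reaction was stopped with cold fluorescamine (0.15 mg/mL in acetonitrile). Resorufin was read at 535/590 nm in triplicate and normalized to protein (fluorescamine, 390/485 nm).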
# [5] = tested on: TCDD induced CYP1A1 mRNA in HaCaT cells; test: TCDD-induced CYP1A1 mRNA in HaCaT cells, co-exposure with oxy-PAH; assay type: cell-based, human; conditions: TCDD 5 nM + 1 μM oxy-PAH, 6 h
# Summary of the method: (§2)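 Confluent HaCaT cells were exposed for 6 h to TCDD (5 nM) alone or with 0.1, 1.0 or 10 μM test compound. CYP1A1 and CYP1B1 mRNA were measured by one-step SYBR Green RT-PCR on cell lysate with 200 nM primers. Quantification used 2^–ΔΔCt with B2M as reference; three experiments in duplicate. Levels are % of TCDD-alone mRNA (100%). Strong inhibitor meant p < 0.05 at ≤1 μM; inhibitor meant p < 0.05 at 10 μM (two-way ANOVA, Bonferroni).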
# [6] = tested on: TCDD induced CYP1B1 mRNA in HaCaT cells; test: TCDD-induced CYP1B1 mRNA in HaCaT cells, co-exposure with oxy-PAH; assay type: cell-based, human; conditions: TCDD 5 nM + 1 μM oxy-PAH, 6 h
# Summary of the method: as §2
# [7] = tested on: TCDD induced CYP1 mRNA (CYP1A1 and 1B1) in HaCaT cells; test: TCDD-induced CYP1 mRNA; assay type: cell-based, human; conditions: TCDD 5 nM + 0.1-10 μM oxy-PAH, 6 h
# Summary of the method: as §2
# HaCaT cells = test: Alamar Blue cell viability assay; assay type: cell-based, human; conditions: 10 μM, alone or with TCDD 5 nM, 24 h
# Summary of the method: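 HaCaT keratinocytes were grown in DMEM with 10% FBS at 37 °C, 5% CO2, seeded at 1 × 10^4 cells/well and cultured 3 d to high confluency. Cells were exposed in fresh DMEM to test compound alone or with TCDD (5 nM), with 0.1–0.18% DMSO as solvent control. Afterwards, 10% AlamarBlue in DMEM was added for 1 h at 37 °C and fluorescence read at 560/590 nm. Viability is given as % of DMSO control, from three separate experiments.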
# [8] = IC50, inhibition of CYP1A1-mediated EROD activity, human recombinant CYP1A1 2.5 nM, 7-ethoxyresorufin 0.5 μM, NADPH 0.4 mM, 5 min pre-incubation
compound,measurement,setting,value
"O=C1CCc2ccccc21 [1-INO, 1-Indanone]",IC50,human recombinant CYP1A1; [8],> 10000 nM
"O=C1c2ccccc2C(=O)c2ccccc21 [9,10-AQ, anthracene-9,10-quinone]",IC50,human recombinant CYP1A1; [8],> 10000 nM
same,reduction of CYP1A1 mRNA levels compared to DMSO control,[1],up to 15 fold
same,reduction of CYP1B1 mRNA levels compared to DMSO control,[2],up to 15 fold
same,inhibition of TCDD-mediated EROD activity (in words),[3],significant inhibition
"c1ccc2c(c1)ccc1nc3ccc4ccccc4c3cc12 [dibenz[a,j]acridine]",IC50,CYP1,< 100 nM
"Cc1cc2c(cc1C)C(=O)c1ccccc1C2=O [2,3-DMAQ, 2,3-dimethylanthracene-9,10-quinone]",IC50,human recombinant CYP1A1; [8],2100 nM
same,induction of cellular EROD activity (in words),[4],significantly increased levels of enzyme activity compared to the DMSO control but lower than B[a]P
same,inhibition of TCDD-mediated EROD activity (in words),[3],significant inhibition
same,reduction of TCDD-induced CYP1A1 mRNA levels,[5],around 50%
same,reduction of TCDD-induced CYP1B1 mRNA levels,[6],around 50%
"Clc1cc2c(cc1Cl)Oc1cc(Cl)c(Cl)cc1O2 [TCDD, 2,3,7,8-Tetrachlorodibenzo-p-dioxin, reference compound]",increase of CYP1A1 mRNA levels compared to DMSO control,[1]; TCDD alone 5 nM,138 fold
same,increase of CYP1B1 mRNA levels compared to DMSO control,[2]; TCDD alone 5 nM,36 fold
"O=C1c2ccccc2-c2ccc3ccccc3c21 [BFLO, benzo[a]fluorenone]",IC50,"human recombinant CYP1A1; read-out: IC50, inhibition of CYP1A1-mediated EROD activity, human recombinant CYP1A1 2.5 nM, 7-ethoxyresorufin 0.5 μM, NADPH 0.4 mM, 5 min pre-incubation",61 nM
same,increase of CYP1A1 mRNA levels compared to DMSO control,[1]; 0.1-10 μM oxy-PAH,up to 60 fold
same,increase of CYP1B1 mRNA levels compared to DMSO control,[2]; 0.1-10 μM oxy-PAH,≤ 40 fold
same,inhibition of TCDD-mediated EROD activity (in words),[3],most potent inhibitors
same,reduction of TCDD-induced CYP1A1 mRNA levels,[5],around 50%
same,reduction of TCDD-induced CYP1B1 mRNA levels,[6],around 50%
"O=C1C=CC(=O)c2c1ccc1c2ccc2ccccc21 [1,4-CHRQ, chrysene-1,4-quinone]",IC50,human recombinant CYP1A1; [8],6200 nM
same,induction of cellular EROD activity (in words),[4],did not induce EROD activity
same,increase of CYP1A1 mRNA levels compared to DMSO control,[1]; 0.1-10 μM oxy-PAH,up to 60 fold
same,increase of CYP1B1 mRNA levels compared to DMSO control,[2]; 0.1-10 μM oxy-PAH,≤ 40 fold
same,effect on TCDD-induced CYP1A1 and 1B1 expression levels (in words),[7],no effect at all
"O=C1c2ccccc2C(=O)c2cc3ccccc3cc21 [5,12-NQ, naphthacene-5,12-quinone]",increase of CYP1A1 mRNA levels compared to DMSO control,[1]; 0.1-10 μM oxy-PAH,up to 60 fold
same,increase of CYP1B1 mRNA levels compared to DMSO control,[2]; 0.1-10 μM oxy-PAH,≤ 40 fold
same,inhibition of TCDD-mediated EROD activity (in words),[3],significant inhibition
same,effect on TCDD-induced CYP1A1 and 1B1 expression levels (in words),[7],no effect at all
"O=c1cc(-c2ccccc2)oc2c1ccc1ccccc12 [αNF, α-Naphthoflavone]",IC50,CYP1,< 100 nM
"O=C1C(=O)c2cccc3cccc1c23 [1,2-ACNQ, acenaphthylene-1,2-quinone]",IC50,human recombinant CYP1A1; [8],> 10000 nM
"O=C1c2ccccc2-c2cccc3cccc1c23 [7H-BAO, 7H-benz[de]anthracene-7-one]",IC50,human recombinant CYP1A1; [8],770 nM
"Cc1ccc2c(c1)C(=O)c1ccccc1C2=O [2-MAQ, 2-methylanthracene-9,10-quinone]",induction of cellular EROD activity (in words),[4],significantly increased levels of enzyme activity compared to the DMSO control but lower than B[a]P
"O=C1c2ccccc2C(=O)c2c1ccc1ccccc21 [7,12-BAQ, benz[a]anthracene-7,12-quinone]",IC50,human recombinant CYP1A1; [8],37 nM
same,increase of CYP1A1 mRNA levels compared to DMSO control,[1]; 0.1-10 μM oxy-PAH,up to 60 fold
same,increase of CYP1B1 mRNA levels compared to DMSO control,[2]; 0.1-10 μM oxy-PAH,≤ 40 fold
same,inhibition of TCDD-mediated EROD activity (in words),[3],most potent inhibitors
same,effect on TCDD-induced CYP1A1 and 1B1 expression levels (in words),[7],no effect at all
"O=c1c2cccc3ccc4cccc1c4c32 [4H-CPO, 4H-Cyclopenta[def]phenanthrene-4-one]",IC50,human recombinant CYP1A1; [8],320 nM
same,induction of cellular EROD activity (in words),[4],significantly increased levels of enzyme activity compared to the DMSO control but lower than B[a]P
same,reduction of CYP1A1 mRNA levels compared to DMSO control,[1],up to 15 fold
same,reduction of CYP1B1 mRNA levels compared to DMSO control,[2],up to 15 fold
"O=C1c2cccc3ccc4ccc5cccc1c5c4c23 [6H-BPO, 6H-benzo[cd]pyren-6-one]",induction of cellular EROD activity (in words),[4],significantly increased levels of enzyme activity compared to the DMSO control but lower than B[a]P
same,reduction of CYP1A1 mRNA levels compared to DMSO control,[1],up to 15 fold
same,reduction of CYP1B1 mRNA levels compared to DMSO control,[2],up to 15 fold
same,inhibition of TCDD-mediated EROD activity (in words),[3],significant inhibition
same,reduction of TCDD-induced CYP1A1 mRNA levels,[5],around 50%
same,reduction of TCDD-induced CYP1B1 mRNA levels,[6],around 50%
same,"cytotoxicity (Alamar Blue viability, in words)",HaCaT cells,not associated with increased cytotoxicity
c1ccc2cc3c(ccc4ccccc43)cc2c1 [benz[a]anthracene],IC50,CYP1,< 100 nM
"O=C1c2ccccc2-c2ccccc21 [9-FLO, 9-fluorenone]",IC50,human recombinant CYP1A1; [8],3000 nM
"O=C1C=Cc2cccc3cccc1c23 [1H-PHO, 1H-phenalen-1-one]",IC50,human recombinant CYP1A1; [8],> 10000 nM
c1cc2ccc3cccc4ccc(c1)c2c34 [pyrene],IC50,CYP1,< 100 nM
"O=C1C(=O)c2ccccc2-c2ccccc21 [9,10-PQ, phenanthrene-9,10-quinone]","cytotoxicity (Alamar Blue viability, in words)",HaCaT cells,increased cytotoxicity
